# M4 antag = antagonists of human muscarinic M4 receptor (CHRM4). CHO-hM4 cells, ACh EC80, Fluo-8 calcium fluorescence. inhibition, % at 3 µM. AID 624125. actives 0.73% (n = 360,000). P08173;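 active = inhibition above its plate's cutoff, the mean inhibition of sample wells plus 3 SD, cut at about 27% in these data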;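 also: 0% = acetylcholine EC80 with DMSO and 100% = DMSO without agonist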
# CHRM5 PAM = CHRM5 positive allosteric modulation; P08912; CHO-K1 hM5, Fluo-8 calcium, ACh EC20 PAM; 0% = ACh EC20, 100% = ACh EC100; activation, % at 3 µM; actives 0.3% (n = 360,000); AID 624038;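 active = activation above the run cutoff, the mean activation of all test compounds plus 3 SD, cut at about 18% in these data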
# Target sequence (P08912 whole entry, looked up): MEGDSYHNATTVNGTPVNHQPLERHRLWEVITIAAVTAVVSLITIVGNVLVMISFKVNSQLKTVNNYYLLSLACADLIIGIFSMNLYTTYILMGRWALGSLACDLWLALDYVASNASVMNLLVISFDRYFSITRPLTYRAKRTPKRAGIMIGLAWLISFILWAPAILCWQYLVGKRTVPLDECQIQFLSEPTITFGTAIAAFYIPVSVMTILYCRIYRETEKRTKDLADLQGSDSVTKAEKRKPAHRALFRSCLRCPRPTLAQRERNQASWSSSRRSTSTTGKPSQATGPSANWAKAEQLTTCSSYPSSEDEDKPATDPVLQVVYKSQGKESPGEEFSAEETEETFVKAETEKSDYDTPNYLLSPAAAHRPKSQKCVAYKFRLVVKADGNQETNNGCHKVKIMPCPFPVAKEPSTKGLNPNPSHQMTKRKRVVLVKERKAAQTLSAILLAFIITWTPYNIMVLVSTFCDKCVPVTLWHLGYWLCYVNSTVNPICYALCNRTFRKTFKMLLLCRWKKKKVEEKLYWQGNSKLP
#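 Assay system – human M5 receptor in CHO-K1 cells · Read-out – % activation, ACh-normalized · Technique – Fluo-8 calcium fluorescence · Dosing – single-point, 3 µM nominal · Incubation – Fluo-8 loading 80 min at 37 °C plus 30 min room temperature · Repeats – singlicate, one well per test compound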
# CHRM5 agonist = CHRM5 agonism in calcium assay; P08912; CHO-K1 hM5 cells, Fluo-8 calcium fluorescence; 0% DMSO wells, 100% maximal acetylcholine response; activation, % at 3 µM; actives 0.19% (n = 360,000);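 active = activation above the run's mean over test compounds plus 3 SD, cut at about 23% in these data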;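 also: signal is peak over basal fluorescence ratio across the kinetic read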
# CHRM4 agonist = CHRM4 agonism in calcium assay. CHO-K1 hM4/Gqi5, Fluo-8 calcium fluorescence; vehicle 0%, full acetylcholine response 100%. activation, % at 3 µM. actives 0.14% (n = 360,000);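 active = activation above the run mean over all test wells plus 3 SD, cut at about 32% in these data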;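 also: peak over basal fluorescence ratio per well then scaled between controls; 0% = DMSO wells and 100% = acetylcholine at EC100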
# CHRM5 antagonist = CHRM5 antagonism in calcium assay; P08912; CHO-hM5 cells, Fluo-8 calcium fluorescence, ACh EC80; inhibition, % at 3 µM; actives 0.59% (n = 360,000); AID 624040;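 active = inhibition above a per-plate cutoff, the mean of that plate's test compounds plus 3 SD, cut at about 27% in these data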;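 also: 0% = acetylcholine EC80 with DMSO and 100% = DMSO without agonist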
# M4 PAM = positive allosteric modulators of human muscarinic M4 receptor; AID 624126; actives 0.4% (n = 360,000); activation, % at 3 µM; P08173; CHO-K1 hM4/Gqi5, Fluo-8 calcium fluorescence, ACh EC20; 0% = ACh EC20, 100% = maximal ACh;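 active = activation above its plate's cutoff, the mean activation of sample wells plus 3 SD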
# An asterisk follows results filed as active. The list is not random: actives were taken first. Their share in the collection is about 1.8%.
SMILES,M4 antag,CHRM5 PAM,CHRM5 agonist,CHRM4 agonist,CHRM5 antagonist,M4 PAM
CCN(Cc1ccccc1)C(=O)c1ccc(C(=O)N(CC)Cc2ccccc2)cc1,9,-9,-3,5,28*,-6
CN(Cc1ccccc1)c1nccn2ccnc12,-4,-5,1,2,-2,9
O=C(Nc1ccccc1)SC1CCCCC1,-4,2,-9,0,-6,8
CCC1CCCCN1C/C=C/c1ccccc1[N+](=O)[O-] (stereo not given),54*,-21,-11,1,55*,-32
Cc1ccc(S(=O)(=O)N2Cc3ccccc3CC2C(=O)N(C)C)cc1 (stereo not given),3,4,0,0,-3,3
CC(=O)Nc1ccccc1-c1nc2cc(C#N)c(C#N)cc2[nH]c1=O,-5,-4,-2,2,11,0
COc1ccc(C(=O)NCCCCCCNC(=O)c2ccc(OC)cc2)cc1,-10,2,-5,13,-2,0
O=c1oc2c(CN3CCCCC3)c(O)ccc2c2c1CCCC2,35*,-19,-6,0,6,-14
CN1CCN(CCCN2c3ccccc3Sc3ccc(Cl)cc32)CC1,4,-17,0,7,9,-17
Cc1cc(Br)cn2c(Cc3ccccc3)c(-c3ccc(C#N)cc3)nc12,19,-1,-1,-1,11,-8
Cc1ccc(C(c2sc3nc(C)nn3c2O)N2CCN(CCO)CC2)cc1 (stereo not given),4,4,2,0,-2,7
COc1ccc(S(=O)(=O)N2CCOC2CNC(=O)C(=O)NCc2ccc3c(c2)OCO3)cc1C (stereo not given),-8,-1,0,7,-2,-1
O=C(NCC(c1cccs1)N1CCOCC1)c1ccccc1NS(=O)(=O)c1ccc(Cl)c([N+](=O)[O-])c1 (stereo not given),14,-18,7,19,43*,-18
Cc1csc(C(=O)O)c1-c1c(C)csc1C(=O)O,-6,0,-2,1,16,23*
Cc1ccc(NC(=O)C2CCCN(S(=O)(=O)c3cccc4nonc34)C2)cc1 (stereo not given),2,-5,-2,1,29*,-6
CCCC(=O)N(C1CC(C)C(C#N)(C#N)C1(C#N)C#N)N(C)C (stereo not given),47*,-2,0,2,13,-21
CCOc1cccc(OCCCCN2CCCCC2)c1,57*,-10,-8,0,6,-28
CN(C)CCC(=O)C(Cc1ccccc1)c1ccccc1 (stereo not given),35*,-19,-18,4,5,-15
CC1(C(=O)NNC(=O)c2cccc([N+](=O)[O-])c2)CC1Br (stereo not given),-16,-2,0,1,-6,16*
CCN(CC)c1ccc(/C=C(/C#N)c2nc3ccc(C)cc3[nH]2)c(OC(C)C)c1,56*,-18,58*,46*,69*,-35
CS(=O)(=O)c1ccc2nc(NC(=O)Nc3ccc(Cl)c(Cl)c3)sc2c1,-13,0,0,2,-5,8
Cc1ccc(OCCN2C(=O)C(=O)c3cc(C)ccc32)cc1,-9,5,23,0,-3,-8
Cc1ccc(C(=O)OCC(=O)Nc2ccc3c(c2)OCO3)o1,-1,20*,-6,1,-7,9
COc1ccc(C(=O)NCc2ccc3c(c2)cc(C)n3C)cc1OC,-2,0,1,2,10,5
CC(O)c1nc2ccccc2n1C/C=C/c1ccccc1 (stereo not given),10,1,0,1,-5,1
SMILES,M4 antag,CHRM5 PAM,CHRM5 agonist,CHRM4 agonist,CHRM5 antagonist,M4 PAM
CC(=O)N1C(=O)C2(NCC(C)N2)c2ccccc21 (stereo not given),-1,-2,0,0,-2,-2
Cc1cc(C)cc(N(CCC#N)C(=O)CSc2n[nH]c(N)n2)c1,-26,0,3,1,-2,15
CN(C)c1ccc(NC2=C(Cl)C(=O)c3ccccc3C2=O)cc1,36*,-17,-12,-2,34*,-14
Cc1noc(C)c1S(=O)(=O)NCCN1CCN(c2ccccc2)CC1,-12,4,-4,4,-5,17*
S=c1nc[nH]c2c1ncn2C1CCCO1 (stereo not given),-11,19*,-1,0,-17,-5
COc1ccc(CCNC(=O)CSc2nn3c(=O)c(C)nnc3s2)cc1OC,-5,0,-5,0,0,17*
CCC1CCCCN1CCCNC(=O)c1ccc2c(c1)N(Cc1ccc(F)cc1)C(=O)c1ccccc1S2=O (stereo not given),29*,-9,-11,2,6,-14
CC(=O)c1ccc(NC(=O)C2CCCN(S(=O)(=O)c3cccc4nonc34)C2)cc1 (stereo not given),-2,-4,-3,8,15,-6
COc1c2c(c(OC)c3ccccc13)[C@]1(OC2)O[C@H](CCO)C[C@H](O)[C@H]1O,2,3,2,0,-4,-3
CSc1nncc(-c2ccc(F)cc2)n1,3,3,-4,33*,-5,-1
O=C(Nc1cccc(NC(=O)c2ccccc2Cl)c1)c1ccco1,-9,-2,-1,8,-2,0
CC(NCC1(N2CCOCC2)CCCCC1)C(=O)Nc1ccc(Cl)cc1Cl (stereo not given),-10,2,-2,0,9,1
C=CCN(CC=C)C(=O)CN1C(=O)NC(c2ccccc2)(c2ccccc2)C1=O,-37,2,1,3,-7,18*
CCN(CC)CC#CCC(C)(c1ccccc1)c1ccccc1,63*,-21,-12,3,17,-37
COc1cc(NC(=O)c2cc3ccccc3cc2O)c(OC)cc1Cl,8,-12,5,18,17,-13
Cc1cc(C(=O)CSc2nc3ccccc3c(=O)[nH]2)c(C)n1CC1CCCO1 (stereo not given),27*,-34,4,19,36*,-16
CCN(CC)c1ccc(/C=C/c2ccc3ccc(OC)cc3[n+]2CC)cc1,36*,-22,6,22,49*,-15
